# Test results reported in ChEMBL document CHEMBL1944509, “Methyl-monofluorination of ibuprofen selectively increases its inhibitory activity toward cyclooxygenase-1 leading to enhanced analgesic activity and reduced gastric damage in vivo” (Bioorg Med Chem Lett, 2011).
# Calls of active or inactive are those of the source. The rule behind the calls is not given here.
# Tests used:
# [1] = Plasma concentration in ICR mouse at 5 mg/kg, iv after 0.5 hrs by HPLC/MS/MS analysis; assay type: ADME, organism-based; set-up: dose 5 mg/kg, route intravenous
# [2] = Mean residence time (0 to infinity) in ICR mouse at 5 mg/kg, iv; assay type: ADME, organism-based; set-up: dose 5 mg/kg, route intravenous; details: in vivo
# Summary of the method: (§1)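 ICR mice given drug intravenously at 5 mg/kg or orally at 10 mg/kg. Parameters are taken from the plasma concentration–time profile: AUC(0–t), AUC(0–∞), MRT, Cmax and bioavailability.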
# Nucleic Acid [3] = assay: Ratio of drug level in brain to plasma in ICR mouse at 10 mg/kg, po after 1 hr by HPLC/MS/MS analysis; assay type: ADME, organism-based; set-up: dose 10 mg/kg, route oral
# [4] = Cmax in ICR mouse at 5 mg/kg, iv; assay type: ADME, organism-based; set-up: dose 5 mg/kg, route intravenous; details: in vivo; summary of the method: as §1
# [5] = Plasma concentration in ICR mouse at 5 mg/kg, iv after 0.083 hrs by HPLC/MS/MS analysis; assay type: ADME, organism-based; set-up: dose 5 mg/kg, route intravenous
# [6] = Drug level in ICR mouse brain at 5 mg/kg, iv after 0.5 hrs by HPLC/MS/MS analysis; assay type: ADME, organism-based; set-up: dose 5 mg/kg, route intravenous; details: read-out: Drug uptake
# [7] = Plasma concentration in ICR mouse at 10 mg/kg, po after 0.5 hrs by HPLC/MS/MS analysis; assay type: ADME, organism-based; set-up: dose 10 mg/kg, route oral
# Nucleic Acid [8] = assay: Ratio of drug level in brain to plasma in ICR mouse at 10 mg/kg, po after 0.5 hrs by HPLC/MS/MS analysis; assay type: ADME, organism-based; set-up: dose 10 mg/kg, route oral
# [9] = Plasma concentration in ICR mouse at 5 mg/kg, iv after 2 hrs by HPLC/MS/MS analysis; assay type: ADME, organism-based; set-up: dose 5 mg/kg, route intravenous
# [10] = Drug level in ICR mouse brain at 5 mg/kg, iv after 0.083 hrs by HPLC/MS/MS analysis; assay type: ADME, organism-based; set-up: dose 5 mg/kg, route intravenous; details: read-out: Drug uptake
# [11] = Drug level in ICR mouse brain at 5 mg/kg, iv after 0.25 hrs by HPLC/MS/MS analysis; assay type: ADME, organism-based; set-up: dose 5 mg/kg, route intravenous; details: read-out: Drug uptake
# [12] = Plasma concentration in ICR mouse at 10 mg/kg, po after 1 hr by HPLC/MS/MS analysis; assay type: ADME, organism-based; set-up: dose 10 mg/kg, route oral
# Nucleic Acid [13] = assay: Ratio of drug level in brain to plasma in ICR mouse at 5 mg/kg, iv after 0.25 hrs by HPLC/MS/MS analysis; assay type: ADME, organism-based; set-up: dose 5 mg/kg, route intravenous
# [14] = AUC (0 to infinity) in ICR mouse at 10 mg/kg, po; assay type: ADME, organism-based; set-up: time infinity, dose 10 mg/kg, route oral; details: plasma; summary of the method: as §1
# [15] = Mean residence time (0 to infinity) in ICR mouse at 10 mg/kg, po; assay type: ADME, organism-based; set-up: dose 10 mg/kg, route oral; details: in vivo; summary of the method: as §1
# [16] = Drug level in ICR mouse brain at 5 mg/kg, iv after 1 hr by HPLC/MS/MS analysis; assay type: ADME, organism-based; set-up: dose 5 mg/kg, route intravenous; details: read-out: Drug uptake
# Nucleic Acid [17] = assay: Ratio of drug level in brain to plasma in ICR mouse at 5 mg/kg, iv after 2 hrs by HPLC/MS/MS analysis; assay type: ADME, organism-based; set-up: dose 5 mg/kg, route intravenous
# [18] = Plasma concentration in ICR mouse at 10 mg/kg, po after 4 hrs by HPLC/MS/MS analysis; assay type: ADME, organism-based; set-up: dose 10 mg/kg, route oral
# [19] = Drug level in ICR mouse brain at 5 mg/kg, iv after 2 hrs by HPLC/MS/MS analysis; assay type: ADME, organism-based; set-up: dose 5 mg/kg, route intravenous; details: read-out: Drug uptake
# [20] = Plasma concentration in ICR mouse at 10 mg/kg, po after 8 hrs by HPLC/MS/MS analysis; assay type: ADME, organism-based; set-up: dose 10 mg/kg, route oral
# [21] = Drug level in ICR mouse brain at 10 mg/kg, po after 2 hrs by HPLC/MS/MS analysis; assay type: ADME, organism-based; set-up: dose 10 mg/kg, route oral; details: read-out: Drug uptake
# [22] = AUC (0 to t) in ICR mouse at 5 mg/kg, iv; assay type: ADME, organism-based; set-up: dose 5 mg/kg, route intravenous; details: plasma; summary of the method: as §1
# [23] = Plasma concentration in ICR mouse at 5 mg/kg, iv after 4 hrs by HPLC/MS/MS analysis; assay type: ADME, organism-based; set-up: dose 5 mg/kg, route intravenous
# [24] = Plasma concentration in ICR mouse at 10 mg/kg, po after 2 hrs by HPLC/MS/MS analysis; assay type: ADME, organism-based; set-up: dose 10 mg/kg, route oral
# [25] = Tmax in ICR mouse at 5 mg/kg, iv; assay type: ADME, organism-based; set-up: dose 5 mg/kg, route intravenous; details: in vivo
# [26] = Plasma concentration in ICR mouse at 10 mg/kg, po after 0.25 hrs by HPLC/MS/MS analysis; assay type: ADME, organism-based; set-up: dose 10 mg/kg, route oral
# Nucleic Acid [27] = assay: Ratio of drug level in brain to plasma in ICR mouse at 5 mg/kg, iv after 0.5 hrs by HPLC/MS/MS analysis; assay type: ADME, organism-based; set-up: dose 5 mg/kg, route intravenous
# [28] = Plasma concentration in ICR mouse at 10 mg/kg, po after 6 hrs by HPLC/MS/MS analysis; assay type: ADME, organism-based; set-up: dose 10 mg/kg, route oral
# Nucleic Acid [29] = assay: Ratio of drug level in brain to plasma in ICR mouse at 10 mg/kg, po after 0.25 hrs by HPLC/MS/MS analysis; assay type: ADME, organism-based; set-up: dose 10 mg/kg, route oral
# Nucleic Acid [30] = assay: Ratio of drug level in brain to plasma in ICR mouse at 5 mg/kg, iv after 0.083 hrs by HPLC/MS/MS analysis; assay type: ADME, organism-based; set-up: dose 5 mg/kg, route intravenous
# [31] = Drug level in ICR mouse brain at 10 mg/kg, po after 0.25 hrs by HPLC/MS/MS analysis; assay type: ADME, organism-based; set-up: dose 10 mg/kg, route oral; details: read-out: Drug uptake
# Rattus norvegicus [32] = assay: Antiinflammatory activity in Wistar albino rat assessed as inhibition of carrageenan-induced paw edema at 30 mg/kg intragastrically administered 1 hr before carrageenan challenge measured after 1 to 24 hrs post carrageenan challenge by plethysmometer; assay type: functional, organism-based
# Summary of the method: (§2)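 Male Wistar albino rats, 140–160 g, eight per group, dosed i.g. as a suspension in 0.5% CMC; controls get 0.5% CMC only. 1 h later, 0.1 ml of 0.1% carrageenan in 0.9% NaCl is injected into the sub-plantar region of the right hind paw. Paw volume is read by plethysmometer hourly to 6 h and at 24 h. Inhibition (%) = (Vc − Vt)/Vc × 100 on mean volume increase; mean ± SEM.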
# [33] = AUC (0 to infinity) in ICR mouse at 5 mg/kg, iv; assay type: ADME, organism-based; set-up: time infinity, dose 5 mg/kg, route intravenous; details: plasma; summary of the method: as §1
# [34] = Plasma concentration in ICR mouse at 5 mg/kg, iv after 0.25 hrs by HPLC/MS/MS analysis; assay type: ADME, organism-based; set-up: dose 5 mg/kg, route intravenous
# Rattus norvegicus [35] = assay: Antiinflammatory activity in Wistar albino rat assessed as inhibition of carrageenan-induced paw edema at 33.6 mg/kg, ig administered 1 hr before carrageenan challenge measured after 1 to 24 hrs post carrageenan challenge by plethysmometer; assay type: functional, organism-based; summary of the method: as §2
# [36] = Tmax in ICR mouse at 10 mg/kg, po; assay type: ADME, organism-based; set-up: dose 10 mg/kg, route oral; details: in vivo
# [37] = Plasma concentration in ICR mouse at 5 mg/kg, iv after 8 hrs by HPLC/MS/MS analysis; assay type: ADME, organism-based; set-up: dose 5 mg/kg, route intravenous
# [38] = Drug level in ICR mouse brain at 10 mg/kg, po after 0.5 hrs by HPLC/MS/MS analysis; assay type: ADME, organism-based; set-up: dose 10 mg/kg, route oral; details: read-out: Drug uptake
# [39] = Plasma concentration in ICR mouse at 5 mg/kg, iv after 6 hrs by HPLC/MS/MS analysis; assay type: ADME, organism-based; set-up: dose 5 mg/kg, route intravenous
# [40] = Plasma concentration in ICR mouse at 5 mg/kg, iv after 1 hr by HPLC/MS/MS analysis; assay type: ADME, organism-based; set-up: dose 5 mg/kg, route intravenous
# [41] = AUC (0 to t) in ICR mouse at 10 mg/kg, po; assay type: ADME, organism-based; set-up: dose 10 mg/kg, route oral; details: plasma; summary of the method: as §1
# [42] = Drug level in ICR mouse brain at 10 mg/kg, po after 0.083 hrs by HPLC/MS/MS analysis; assay type: ADME, organism-based; set-up: dose 10 mg/kg, route oral; details: read-out: Drug uptake
# [43] = Drug level in ICR mouse brain at 10 mg/kg, po after 4 hrs by HPLC/MS/MS analysis; assay type: ADME, organism-based; set-up: dose 10 mg/kg, route oral; details: read-out: Drug uptake
# [44] = Drug level in ICR mouse brain at 10 mg/kg, po after 1 hr by HPLC/MS/MS analysis; assay type: ADME, organism-based; set-up: dose 10 mg/kg, route oral; details: read-out: Drug uptake
compound,measurement,setting,value
CC(C)Cc1ccc([C@H](CF)C(=O)O)cc1,concentration at 0.5 h,[1],13700 ng/mL
same,MRT inf,[2],49.8 min
same,BPR,Nucleic Acid [3],0.025 mL/g
same,Cmax,[4],31600 ng/mL
same,concentration at 0.083 h,[5],31600 ng/mL
same,concentration at 0.5 h,[6],523 ng/g
same,concentration at 0.5 h,[7],28500 ng/mL
same,BPR,Nucleic Acid [8],0.035 mL/g
same,concentration at 2 h,[9],2240 ng/mL
same,concentration at 0.083 h,[10],982 ng/g
same,concentration at 0.25 h,[11],759 ng/g
same,concentration at 1 h,[12],20900 ng/mL
same,BPR,Nucleic Acid [13],0.042 mL/g
same,AUC(0-inf),[14],50200 ng·h/mL
same,MRT inf,[15],57 min
same,concentration at 1 h,[16],232 ng/g
same,BPR,Nucleic Acid [17],0.032 mL/g
same,concentration at 4 h,[18],792 ng/mL
same,concentration at 2 h,[19],64.9 ng/g
same,concentration at 8 h,[20],42.4 ng/mL
same,concentration at 2 h,[21],162 ng/g
same,AUC(0-t),[22],23300 ng·h/mL
same,concentration at 4 h,[23],206 ng/mL
same,concentration at 2 h,[24],5310 ng/mL
same,Tmax,[25],4.8 min
same,concentration at 0.25 h,[26],42100 ng/mL
same,BPR,Nucleic Acid [27],0.038 mL/g
same,concentration at 6 h,[28],102 ng/mL
same,BPR,Nucleic Acid [29],0.03 mL/g
same,BPR,Nucleic Acid [30],0.031 mL/g
same,concentration at 0.25 h,[31],1270 ng/g
same,inhibition,Rattus norvegicus [32],Active
same,AUC(0-inf),[33],23300 ng·h/mL
same,concentration at 0.25 h,[34],18000 ng/mL
same,inhibition,Rattus norvegicus [35],Active
same,Tmax,[36],15 min
same,concentration at 8 h,[37],45.3 ng/mL
same,concentration at 0.5 h,[38],950 ng/g
same,concentration at 6 h,[39],130 ng/mL
same,concentration at 1 h,[40],6160 ng/mL
same,AUC(0-t),[41],50200 ng·h/mL
same,concentration at 0.083 h,[42],1160 ng/g
same,concentration at 4 h,[43],24.7 ng/g
same,concentration at 1 h,[44],516 ng/g
